The record followed here is ChEMBL document CHEMBL1138987, “Development of cyclic gamma-MSH analogues with selective hMC3R agonist and hMC3R/hMC5R antagonist activities” (J Med Chem, 2006).

pEC50, pIC50: −log10 of the molar value. Where only a bound is given, the exact number is not on record here.

Assay [1] has as its target T1, Melanocortin receptor 4 (Homo sapiens, UniProt P32245). The assay is described as follows: Activity against hMC4R transfected in HEK293 cells by intracellular cAMP accumulation. It is filed as functional, cell-based. In outline:
(§1)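 HEK293 cells stably transfected with human receptor, grown to confluence in MEM with 10% FBS, seeded 48 h before assay. Cells preincubated 1 min at 37 °C in EBSS with IBMX (0.5 mM stock). Peptide added (10^-10 to 10^-5 M), 3 min at 37 °C. Stopped with ice-cold Tris/EDTA, boiled, cAMP measured by competitive binding kit. EC50 from nonlinear least-squares fit; mean of two experiments in triplicate.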
A general note: Cyclic AMP is a second messenger, typically raised through Gs and lowered through Gi signalling.

Assay [2] deals with T2, Melanocortin receptor 3 (Homo sapiens, UniProt P41968). The assay is described as follows: Inhibitory activity against hMC3R transfected in HEK293 cells. It is filed as cell-based. In short, it runs like this:
(§2)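 Competition binding on whole HEK293 cells stably expressing the human receptor, seeded 48 h prior. Binding buffer was MEM, 25 mM HEPES pH 7.4, 0.2% BSA, 1,10-phenanthroline, leupeptin and bacitracin. Cells washed and lysed, then gamma counted. IC50 from nonlinear least-squares fit; mean of two experiments in triplicate.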

For assay [3], the target named is T3, Melanocortin receptor 5 (Homo sapiens, UniProt P33032). The assay is described as follows: Activity against hMC5R transfected in HEK293 cells by intracellular cAMP accumulation. It is filed as functional, cell-based. In short, it runs like this:
as §1

Assay [4] has as its target T3, Melanocortin receptor 5. The assay is described as follows: Inhibitory activity against hMC5R transfected in HEK293 cells. Format: cell-based. In short, it runs like this:
as §2

The target of assay [5] is T4, Melanocyte-stimulating hormone receptor (Homo sapiens, UniProt Q01726). The assay is described as follows: Inhibitory activity against hMC1R transfected in HEK293 cells. It is filed as cell-based. In short, it runs like this: as §2
Target sequence in this assay (Q01726 whole entry): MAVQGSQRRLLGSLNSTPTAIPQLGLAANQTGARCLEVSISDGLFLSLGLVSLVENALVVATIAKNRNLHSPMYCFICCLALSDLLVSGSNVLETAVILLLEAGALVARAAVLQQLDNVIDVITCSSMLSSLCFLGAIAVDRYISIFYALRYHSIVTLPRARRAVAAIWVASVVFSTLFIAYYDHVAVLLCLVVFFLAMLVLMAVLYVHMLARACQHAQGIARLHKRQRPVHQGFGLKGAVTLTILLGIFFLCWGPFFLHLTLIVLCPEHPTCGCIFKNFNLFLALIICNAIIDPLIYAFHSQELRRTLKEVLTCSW
Assay [6] concerns the target T1, Melanocortin receptor 4. The assay is described as follows: Inhibitory activity against hMC4R transfected in HEK293 cells. Format: cell-based. In outline: as §2
The target in assay [7] is T4, Melanocyte-stimulating hormone receptor. The assay is described as follows: Activity against hMC1R transfected in HEK293 cells by intracellular cAMP accumulation. Format: functional, cell-based. In short, it runs like this:
as §1

The target in assay [8] is T2, Melanocortin receptor 3. The assay is described as follows: Activity against hMC3R transfected in HEK293 cells by intracellular cAMP accumulation. Format: functional, cell-based. In outline: as §1

T1 sequence (P32245 whole entry): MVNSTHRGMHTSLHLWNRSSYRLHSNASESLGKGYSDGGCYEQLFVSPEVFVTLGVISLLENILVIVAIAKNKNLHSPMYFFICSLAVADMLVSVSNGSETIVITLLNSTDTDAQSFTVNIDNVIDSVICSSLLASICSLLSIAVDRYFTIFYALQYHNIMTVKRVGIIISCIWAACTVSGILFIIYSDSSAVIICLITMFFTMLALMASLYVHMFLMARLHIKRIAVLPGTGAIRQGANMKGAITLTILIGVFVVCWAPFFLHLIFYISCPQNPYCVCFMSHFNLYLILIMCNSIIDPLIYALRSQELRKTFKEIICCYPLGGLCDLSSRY
T3 sequence (P33032 whole entry): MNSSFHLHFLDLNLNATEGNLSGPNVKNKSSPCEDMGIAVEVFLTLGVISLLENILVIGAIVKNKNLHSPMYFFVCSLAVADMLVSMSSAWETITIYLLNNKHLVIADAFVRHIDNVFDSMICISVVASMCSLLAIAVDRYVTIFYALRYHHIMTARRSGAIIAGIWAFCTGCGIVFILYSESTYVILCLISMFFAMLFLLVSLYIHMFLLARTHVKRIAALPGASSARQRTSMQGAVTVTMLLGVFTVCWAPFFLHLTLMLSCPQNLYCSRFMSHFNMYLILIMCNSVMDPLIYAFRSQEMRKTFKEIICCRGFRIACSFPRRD
T2 sequence (P41968 whole entry): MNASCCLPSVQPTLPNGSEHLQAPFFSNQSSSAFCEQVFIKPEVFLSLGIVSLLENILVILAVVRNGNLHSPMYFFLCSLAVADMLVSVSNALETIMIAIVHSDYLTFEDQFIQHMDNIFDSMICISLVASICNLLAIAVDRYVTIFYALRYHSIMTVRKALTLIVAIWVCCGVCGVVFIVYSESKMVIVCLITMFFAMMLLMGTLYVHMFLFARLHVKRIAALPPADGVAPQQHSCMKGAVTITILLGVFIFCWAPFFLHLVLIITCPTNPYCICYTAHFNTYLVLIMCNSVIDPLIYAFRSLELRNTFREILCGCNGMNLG

One may read the pEC50 as the EC50 on a negative log10 scale, so that one unit is a factor of ten. The low end stands for a large EC50, the high end for a small EC50. By pIC50 is commonly meant the IC50 on a negative log10 scale, so that one unit is a factor of ten. A higher pIC50 goes with a low IC50. As for `CCCC[C@@H]1NC(=O)CC[C@@H](C(N)=O)NC(=O)[C@H](Cc2c[nH]c3ccccc23)NC(=O)[C@H](CCCN=C(N)N)NC(=O)[C@@H](Cc2ccc3ccccc3c2)NC(=O)[C@H](C(C)C)NC1=O`, the %max is 13% at Melanocortin receptor 4 [1], 0% at Melanocortin receptor 5 [3], 0% in assay [7] and 0% at Melanocortin receptor 3 [8]. Also, the pEC50 at Melanocortin receptor 4 [1] is 7.80; on Melanocortin receptor 5 [3], < 5.00; in assay [7], < 5.00; on Melanocortin receptor 3 [8] it was < 5.00. For the same compound, the pIC50 against Melanocortin receptor 3 [2] is 8.77; against Melanocortin receptor 5 [4], 8.66; in assay [5], 5.40; against Melanocortin receptor 4 [6], 6.74. Moreover, the Kb at Melanocortin receptor 5 [3] (read-out: pA2 (converted)) was 2 nM; at Melanocortin receptor 3 [8] (read-out: pA2 (converted)) it was 3.98 nM.
As to `CCCC[C@@H]1NC(=O)CC[C@@H](C(N)=O)NC(=O)[C@H](Cc2c[nH]c3ccccc23)NC(=O)[C@H](CCCN=C(N)N)NC(=O)[C@@H](Cc2ccc3ccccc3c2)NC(=O)[C@H](CCCN=C(N)N)NC1=O`, the pEC50 at Melanocortin receptor 4 [1] was 6.28; on Melanocortin receptor 5 [3], < 5.00; in assay [7], < 5.00; at Melanocortin receptor 3 [8] it was < 5.00. Further, the pIC50 is 8.59 at Melanocortin receptor 3 [2], 8.64 on Melanocortin receptor 5 [4], 5.82 in assay [5] and 7.11 on Melanocortin receptor 4 [6].
In the case of `CCCC[C@@H]1NC(=O)CC[C@@H](C(N)=O)NC(=O)[C@H](Cc2c[nH]c3ccccc23)NC(=O)[C@H](CCCN=C(N)N)NC(=O)[C@@H](Cc2ccccc2)NC(=O)[C@H](CCCC)NC1=O`, the %max on Melanocortin receptor 4 [1] is 50%; on Melanocortin receptor 5 [3] it was 0%; in assay [7], 0%; on Melanocortin receptor 3 [8] it was 27%. Besides, the pEC50 at Melanocortin receptor 4 [1] was < 6.00; at Melanocortin receptor 5 [3], < 5.00; in assay [7], < 5.00; on Melanocortin receptor 3 [8] it was 6.52. Besides, the pIC50 was 6.60 against Melanocortin receptor 3 [2], 7.15 against Melanocortin receptor 5 [4], < 5.00 in assay [5] and 6.22 against Melanocortin receptor 4 [6].
Take `CCCC[C@@H]1NC(=O)CC[C@@H](C(N)=O)NC(=O)[C@H](Cc2c[nH]c3ccccc23)NC(=O)[C@H](CCCN=C(N)N)NC(=O)[C@@H](Cc2ccccc2)NC(=O)[C@H](CC(=O)O)NC1=O`: the %max (on Melanocortin receptor 4 [1]; on Melanocortin receptor 5 [3]; in assay [7]; at Melanocortin receptor 3 [8]) was 0% in each case. The negative-log EC50 (pEC50) (at Melanocortin receptor 4 [1]; at Melanocortin receptor 5 [3]; in assay [7]; at Melanocortin receptor 3 [8]) was < 5.00 each time. Also, the negative logarithm of the IC50 (pIC50) is < 5.00 on Melanocortin receptor 3 [2], < 5.00 on Melanocortin receptor 5 [4], < 5.00 in assay [5] and 6.82 against Melanocortin receptor 4 [6].
In the case of `CCCC[C@@H]1NC(=O)CC[C@@H](C(N)=O)NC(=O)[C@H](Cc2c[nH]c3ccccc23)NC(=O)[C@H](CCCN=C(N)N)NC(=O)[C@@H](Cc2ccccc2)NC(=O)[C@H](C(C)C)NC1=O`, the %max at Melanocortin receptor 4 [1] is 25%; at Melanocortin receptor 5 [3] it was 75%; in assay [7], 0%; at Melanocortin receptor 3 [8] it was 108%. The pEC50 at Melanocortin receptor 4 [1] is 5.52; at Melanocortin receptor 5 [3], 6.74; in assay [7] it was < 5.00; on Melanocortin receptor 3 [8] it was 7.57. Further, the pIC50 is 6.22 on Melanocortin receptor 3 [2], 6.96 against Melanocortin receptor 5 [4], < 5.00 in assay [5] and 5.60 against Melanocortin receptor 4 [6].
